The source of these data is ChEMBL document CHEMBL4382248, “Optimization of a 1,3,4-oxadiazole series for inhibition of Ca2+/calmodulin-stimulated activity of adenylyl cyclases 1 and 8 for the treatment of chronic pain” (Eur J Med Chem, 2019).

Broadly, the inhibition is the share of the control response that was lost under treatment. What is called IC50 is the concentration that gives 50% inhibition.

Holding throughout (assay type): cell-based
The nature of data set [1]: Cytotoxicity against HEK293 cells expressing human AC1 at 30 uM preincubated for 30 mins followed by A23187 stimulation and measured after 1 hr by CellTiter-Glo luminescent cell viability assay relative to control. Particulars: HEK293 cells expressing human AC1, read-out: Activity. Put shortly:
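Cytotoxicity in HEK lines stably expressing AC1 or AC8: single 30 µM dose, 90 min incubation. Viability was read by luminescent ATP reporter as % of DMSO-treated (100%) and Triton-X-treated (0%) controls.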

A further data set concerns the target Adenylate cyclase type 8 (Homo sapiens, UniProt P40145). Kind of data set: Inhibition of human AC8 expressed in HEK293 cells assessed as decrease in A23187-stimulated cAMP accumulation at 30 uM preincubated for 30 mins followed by A23187 stimulation and measured after 1 hr by fluorescence assay relative to control. Put shortly: (§1)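 HEK cells stably expressing AC1 or AC8; Ca2+/calmodulin-stimulated cAMP accumulation measured. Dose-response curves began at 30 µM. […] Values are the mean and SEM of three independent experiments.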
On the technique in general: Cyclic AMP is a second messenger, typically raised through Gs and lowered through Gi signalling.

The species named for a further data set is Homo sapiens. Kind of data set: Selectivity ratio of IC50 for human AC8 expressed in HEK293 cells to IC50 for human AC1 expressed in HEK293 cells.
The target of the next data set is Adenylate cyclase type 1 (Homo sapiens, UniProt Q08828). Put plainly: Inhibition of human AC1 expressed in HEK293 cells assessed as decrease in A23187-stimulated cAMP accumulation preincubated for 30 mins followed by A23187 stimulation and measured after 1 hr by fluorescence assay. The method, boiled down: as §1
Adenylate cyclase type 1, sequence (Q08828 whole entry): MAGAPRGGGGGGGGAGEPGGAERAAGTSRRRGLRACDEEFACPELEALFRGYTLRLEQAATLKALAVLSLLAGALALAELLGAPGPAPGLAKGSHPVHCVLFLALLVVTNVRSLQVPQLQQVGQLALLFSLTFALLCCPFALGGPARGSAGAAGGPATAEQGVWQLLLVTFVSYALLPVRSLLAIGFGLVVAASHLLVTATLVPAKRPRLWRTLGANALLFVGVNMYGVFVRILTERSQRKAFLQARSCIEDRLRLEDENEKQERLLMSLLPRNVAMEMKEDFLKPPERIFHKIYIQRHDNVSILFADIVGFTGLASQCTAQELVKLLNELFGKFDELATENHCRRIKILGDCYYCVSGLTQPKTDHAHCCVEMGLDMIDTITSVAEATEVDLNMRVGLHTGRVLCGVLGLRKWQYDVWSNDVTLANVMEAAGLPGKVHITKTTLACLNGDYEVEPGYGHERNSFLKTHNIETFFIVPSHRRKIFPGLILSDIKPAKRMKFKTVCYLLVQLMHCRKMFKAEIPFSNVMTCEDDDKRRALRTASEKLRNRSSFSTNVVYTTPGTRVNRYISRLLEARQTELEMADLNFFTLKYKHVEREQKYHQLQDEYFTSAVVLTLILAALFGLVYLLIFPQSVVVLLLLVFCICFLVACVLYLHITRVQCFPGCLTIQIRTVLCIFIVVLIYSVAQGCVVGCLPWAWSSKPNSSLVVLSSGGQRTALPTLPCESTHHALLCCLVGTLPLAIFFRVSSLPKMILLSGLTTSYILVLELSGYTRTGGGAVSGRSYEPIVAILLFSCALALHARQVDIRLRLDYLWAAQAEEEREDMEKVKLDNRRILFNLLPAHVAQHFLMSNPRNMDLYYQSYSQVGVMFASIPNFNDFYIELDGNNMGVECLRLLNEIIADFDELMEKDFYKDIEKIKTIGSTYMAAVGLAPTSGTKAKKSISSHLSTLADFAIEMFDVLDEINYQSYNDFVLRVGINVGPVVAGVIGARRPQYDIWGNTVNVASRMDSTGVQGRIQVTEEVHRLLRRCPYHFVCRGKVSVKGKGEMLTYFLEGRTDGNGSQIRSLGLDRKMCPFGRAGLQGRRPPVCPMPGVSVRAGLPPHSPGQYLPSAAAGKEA

Adenylate cyclase type 8, sequence (P40145 whole entry): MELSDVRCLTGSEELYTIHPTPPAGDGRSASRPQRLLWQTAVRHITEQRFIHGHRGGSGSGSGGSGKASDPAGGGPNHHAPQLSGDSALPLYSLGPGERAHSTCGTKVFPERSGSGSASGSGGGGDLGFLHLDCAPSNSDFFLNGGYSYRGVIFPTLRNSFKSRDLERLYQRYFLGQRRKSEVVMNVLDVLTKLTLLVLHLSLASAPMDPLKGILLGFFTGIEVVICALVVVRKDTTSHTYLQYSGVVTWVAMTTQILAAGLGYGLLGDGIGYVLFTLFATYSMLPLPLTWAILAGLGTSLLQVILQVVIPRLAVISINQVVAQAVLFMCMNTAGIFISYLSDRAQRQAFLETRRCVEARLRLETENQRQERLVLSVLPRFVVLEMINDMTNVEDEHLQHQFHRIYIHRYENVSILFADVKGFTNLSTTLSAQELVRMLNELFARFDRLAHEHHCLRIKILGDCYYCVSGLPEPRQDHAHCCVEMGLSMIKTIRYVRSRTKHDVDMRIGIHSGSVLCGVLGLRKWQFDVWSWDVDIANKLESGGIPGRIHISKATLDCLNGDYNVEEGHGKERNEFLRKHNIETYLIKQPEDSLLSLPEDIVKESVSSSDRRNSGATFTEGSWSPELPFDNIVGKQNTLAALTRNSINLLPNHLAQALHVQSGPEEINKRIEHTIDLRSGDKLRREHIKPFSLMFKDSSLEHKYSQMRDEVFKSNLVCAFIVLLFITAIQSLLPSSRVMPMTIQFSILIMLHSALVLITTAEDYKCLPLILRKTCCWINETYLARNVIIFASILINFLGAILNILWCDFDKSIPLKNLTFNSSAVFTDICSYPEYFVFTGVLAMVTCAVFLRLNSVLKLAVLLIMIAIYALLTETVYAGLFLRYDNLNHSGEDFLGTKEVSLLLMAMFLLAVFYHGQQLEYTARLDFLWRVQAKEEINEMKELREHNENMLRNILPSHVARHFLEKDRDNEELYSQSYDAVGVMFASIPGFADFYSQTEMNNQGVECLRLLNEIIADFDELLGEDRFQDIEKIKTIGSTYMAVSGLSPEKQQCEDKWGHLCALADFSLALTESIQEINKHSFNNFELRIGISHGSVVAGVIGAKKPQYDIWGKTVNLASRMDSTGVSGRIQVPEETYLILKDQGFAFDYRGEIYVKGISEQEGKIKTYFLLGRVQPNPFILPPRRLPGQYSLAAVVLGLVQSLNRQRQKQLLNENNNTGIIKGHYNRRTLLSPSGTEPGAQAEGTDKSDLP

For `COc1cccc(C(=O)Nc2nnc(-c3ccc4c(c3)OCCO4)o2)c1`, the viability at 1 h, 30 µM in data set [1] turned out to be 103%. Besides, the inhibition on Adenylate cyclase type 8 worked out at 18%.

Regarding `O=C(Nc1nnc(-c2ccc(F)cc2)o1)c1cccc(C(F)(F)F)c1`, the Ratio IC50 in the data set filed under Homo sapiens stood at 5.8. The viability at 1 h, 30 µM in data set [1] amounted to 108%.

`O=C(Nc1nnc(-c2cccs2)o1)c1ccc(Br)cc1`: the viability at 1 h, 30 µM in data set [1] was found to be 110%. For the same molecule, the inhibition on Adenylate cyclase type 8 was found to be 41%.

As to `O=C(Nc1nnc(-c2ccc(F)cc2)o1)c1ccc(F)cc1`, in data set [1], the viability at 1 h, 30 µM came out at 100%. In addition, the inhibition at Adenylate cyclase type 8 was determined as 14%.

Turning to `COc1ccc(C(=O)Nc2nnc(-c3ccc(F)cc3)o2)cc1`, the viability at 1 h, 30 µM in data set [1] stood at 82%. Also, at Adenylate cyclase type 8, the inhibition was determined as 20%. The IC50 on Adenylate cyclase type 1 stood at 13 µM.

For the molecule `Cc1cc(C(=O)Nc2nnc(-c3ccc4c(c3)CCCC4)o2)cc(C(F)(F)F)c1`, the Ratio IC50 in the data set filed under Homo sapiens was 0.26. In data set [1], the viability at 1 h, 30 µM was found to be 116%.

Regarding `O=C(Nc1nnc(-c2ccc3c(c2)OCCO3)o1)c1ccccc1`, in the data set filed under Homo sapiens, the Ratio IC50 was over 1. For the same molecule, the viability at 1 h, 30 µM in data set [1] worked out at 87%. Further, the inhibition on Adenylate cyclase type 8 was 24%.

In the case of `CC(C)Oc1ccc(C(=O)Nc2nnc(-c3ccc4c(c3)CCCC4)o2)cc1`, the Ratio IC50 in the data set filed under Homo sapiens lay in the range of 0.73 to 1.2. Also, the viability at 1 h, 30 µM in data set [1] was in the range of 124 to 129%.

Regarding `O=C(Nc1nnc(-c2ccc3c(c2)OCCO3)o1)c1cccc(C(F)(F)F)c1`, in the data set filed under Homo sapiens, the Ratio IC50 stood at 6.3. In data set [1], the viability at 1 h, 30 µM was 116%.

In the case of `CSc1cccc(C(=O)Nc2nnc(-c3ccc4c(c3)OCCO4)o2)c1`, in data set [1], the viability at 1 h, 30 µM came to 109%. Moreover, the inhibition on Adenylate cyclase type 8 worked out at 37%. The IC50 at Adenylate cyclase type 1 turned out to be 9.5 µM.

On to `Cc1cc(C(=O)Nc2nnc(C3CCCCC3)o2)cc(C(F)(F)F)c1`, for which, in the data set filed under Homo sapiens, the Ratio IC50 worked out at 2.9. Besides, the viability at 1 h, 30 µM in data set [1] came to 125%.

As to `O=C(Nc1nnc(-c2ccc(F)cc2)o1)c1ccc(Cl)cc1`, in data set [1], the viability at 1 h, 30 µM is 84%. Besides, at Adenylate cyclase type 8, the inhibition was found to be 11%.

As for `O=C(Nc1nnc(-c2ccc(F)cc2)o1)c1ccc(S(=O)(=O)N2CCCCC2)cc1`, the viability at 1 h, 30 µM in data set [1] was 119%. Further, the inhibition on Adenylate cyclase type 8 was determined as 38%. Besides, at Adenylate cyclase type 1, the IC50 turned out to be 16 µM.

With `COc1ccc(C(=O)Nc2nnc(C3CCCCC3)o2)cc1`, in data set [1], the viability at 1 h, 30 µM is 82%. For the same molecule, the inhibition at Adenylate cyclase type 8 came to 6%.

For the molecule `CCc1ccc(C(=O)Nc2nnc(C3CCCCC3)o2)cc1`, in data set [1], the viability at 1 h, 30 µM was 119%. For the same molecule, on Adenylate cyclase type 8, the inhibition was found to be 44%.

For the molecule `CSc1cccc(C(=O)Nc2nnc(C3CCCCC3)o2)c1`, in the data set filed under Homo sapiens, the Ratio IC50 was over 4.5. Further, the viability at 1 h, 30 µM in data set [1] lay in the range of 117 to 137%. In addition, the inhibition on Adenylate cyclase type 8 was 31 to 43%.

As for `O=C(Nc1nnc(C2CCCCC2)o1)c1ccc(Cl)cc1`, the viability at 1 h, 30 µM in data set [1] turned out to be 89%. Also, the inhibition at Adenylate cyclase type 8 came to 10%. Besides, at Adenylate cyclase type 1, the IC50 is 14 µM.

As to `COc1cccc(C(=O)Nc2nnc(-c3ccc4c(c3)CCCC4)o2)c1`, in the data set listed under Homo sapiens, the Ratio IC50 was in the range of 0.83 to 8.1. Further, the viability at 1 h, 30 µM in data set [1] was in the range of 111 to 124%.

In the case of `O=C(Nc1nnc(-c2ccc3c(c2)CCCC3)o1)c1cccc(F)c1`, in the data set filed under Homo sapiens, the Ratio IC50 stood at 4.2. The viability at 1 h, 30 µM in data set [1] was found to be 94%.

For `O=C(Nc1nnc(-c2cccs2)o1)c1ccccc1`, in data set [1], the viability at 1 h, 30 µM worked out at 97%. The inhibition at Adenylate cyclase type 8 was determined as 18%. At Adenylate cyclase type 1, the IC50 came to 28 µM.

As to `CSc1cccc(C(=O)Nc2nnc(-c3cccs3)o2)c1`, the viability at 1 h, 30 µM in data set [1] was 110%. For the same molecule, the inhibition at Adenylate cyclase type 8 was determined as 34%.

On to `CCc1ccc(C(=O)Nc2nnc(-c3ccc4c(c3)CCCC4)o2)cc1`, for which the Ratio IC50 in the data set listed under Homo sapiens came to 1.7. Also, the viability at 1 h, 30 µM in data set [1] was 114%.

Regarding `COc1cc(C(=O)Nc2nnc(-c3ccc4c(c3)CCCC4)o2)cc(C(F)(F)F)c1`, in the data set listed under Homo sapiens, the Ratio IC50 came to 1.1. Moreover, the viability at 1 h, 30 µM in data set [1] came to 121%.

On to `O=C(Nc1nnc(C2CCCCC2)o1)c1cccc(-c2ccccc2)c1`, for which, in the data set listed under Homo sapiens, the Ratio IC50 is 1. Also, the viability at 1 h, 30 µM in data set [1] stood at 115%.

Take `O=C(Nc1nnc(-c2ccc3c(c2)CCCC3)o1)c1ccc(F)cc1`: the Ratio IC50 in the data set listed under Homo sapiens came to 3.7. Also, the viability at 1 h, 30 µM in data set [1] was 110%.

`Cc1ccc(C(=O)Nc2nnc(C3CCCCC3)o2)cc1C`: the Ratio IC50 in the data set listed under Homo sapiens came to 5.4. Besides, in data set [1], the viability at 1 h, 30 µM is 112%.

With `CC(C)Oc1ccc(C(=O)Nc2nnc(-c3ccc4c(c3)OCCO4)o2)cc1`, the viability at 1 h, 30 µM in data set [1] worked out at 160%. Further, the inhibition at Adenylate cyclase type 8 is 39%.

For the molecule `Cc1ccc(C(=O)Nc2nnc(-c3ccc(F)cc3)o2)cc1C`, the viability at 1 h, 30 µM in data set [1] is 95%. Also, on Adenylate cyclase type 8, the inhibition came out at 42%.

As for `Cc1ccc(C(=O)Nc2nnc(C3CCCCC3)o2)cc1`, the viability at 1 h, 30 µM in data set [1] is 111%. Also, the inhibition on Adenylate cyclase type 8 stood at 1%. Besides, the IC50 at Adenylate cyclase type 1 came to 16 µM.

Take `Cc1ccc(C(=O)Nc2nnc(-c3ccc(F)cc3)o2)cc1C(F)(F)F`: the Ratio IC50 in the data set listed under Homo sapiens turned out to be 1.9. Further, the viability at 1 h, 30 µM in data set [1] came to 133%.

Take `O=C(Nc1nnc(-c2ccc(F)cc2)o1)c1ccccc1`: the viability at 1 h, 30 µM in data set [1] is 87%. Moreover, the inhibition on Adenylate cyclase type 8 was found to be 8%.

`O=C(Nc1nnc(C2CCCCC2)o1)c1cccc(C(F)(F)F)c1`: the Ratio IC50 in the data set listed under Homo sapiens was over 3.6. Further, the viability at 1 h, 30 µM in data set [1] is 102%.

For `O=C(Nc1nnc(-c2ccc3c(c2)CCCC3)o1)c1ccccc1`, the Ratio IC50 in the data set listed under Homo sapiens lay within 1.1 to 5.6. The viability at 1 h, 30 µM in data set [1] was 84 to 124%.

For `COc1ccc(C(=O)Nc2nnc(-c3cccs3)o2)cc1`, the viability at 1 h, 30 µM in data set [1] worked out at 97%. Moreover, the inhibition on Adenylate cyclase type 8 stood at 10%.

Consider `Cc1ccc(C(=O)Nc2nnc(-c3ccc4c(c3)CCCC4)o2)cc1C(F)(F)F`, for which the Ratio IC50 in the data set listed under Homo sapiens worked out at 0.5. Moreover, the viability at 1 h, 30 µM in data set [1] is 115%.

In the case of `Cc1ccc(C(=O)Nc2nnc(-c3ccc4c(c3)OCCO4)o2)cc1C`, the Ratio IC50 in the data set listed under Homo sapiens came to 2.6. Also, the viability at 1 h, 30 µM in data set [1] was found to be 113%.

Turning to `COc1cccc(C(=O)Nc2nnc(-c3ccc(F)cc3)o2)c1`, the viability at 1 h, 30 µM in data set [1] turned out to be 99%. Also, the inhibition at Adenylate cyclase type 8 was 23%.

With `Cc1ccc(C(=O)Nc2nnc(C3CCCCC3)o2)cc1C(F)(F)F`, the Ratio IC50 in the data set filed under Homo sapiens was 1.9. The viability at 1 h, 30 µM in data set [1] is 139%.

For the molecule `CCc1ccc(C(=O)Nc2nnc(-c3ccc(F)cc3)o2)cc1`, in data set [1], the viability at 1 h, 30 µM is 95%. The inhibition on Adenylate cyclase type 8 turned out to be 32%.

`COc1ccc(C(=O)Nc2nnc(-c3ccc4c(c3)CCCC4)o2)cc1`: the Ratio IC50 in the data set listed under Homo sapiens is over 4.7. In addition, in data set [1], the viability at 1 h, 30 µM was 118 to 121%. Moreover, the inhibition at Adenylate cyclase type 8 is 34%.

For the molecule `CC(C)Oc1ccc(C(=O)Nc2nnc(-c3cccs3)o2)cc1`, in data set [1], the viability at 1 h, 30 µM was 73 to 81%. Moreover, the inhibition at Adenylate cyclase type 8 fell in the range of 24 to 35%.

As for `CC(C)Oc1ccc(C(=O)Nc2nnc(C3CCCCC3)o2)cc1`, the viability at 1 h, 30 µM in data set [1] is 99%. The inhibition at Adenylate cyclase type 8 is 35%.

`O=C(Nc1nnc(C2CCCCC2)o1)c1ccc(Br)cc1`: the Ratio IC50 in the data set listed under Homo sapiens came to 2.9. Besides, the viability at 1 h, 30 µM in data set [1] was found to be 108%.

As to `COc1cc(C(=O)Nc2nnc(C3CCCCC3)o2)cc(C(F)(F)F)c1`, in the data set filed under Homo sapiens, the Ratio IC50 is 1.9. Moreover, the viability at 1 h, 30 µM in data set [1] worked out at 113%.

As to `CSc1cccc(C(=O)Nc2nnc(-c3ccc4c(c3)CCCC4)o2)c1`, the Ratio IC50 in the data set listed under Homo sapiens lay within 5.5 to 10. For the same molecule, the viability at 1 h, 30 µM in data set [1] fell in the range of 118 to 137%.

With `O=C(Nc1nnc(-c2ccc(F)cc2)o1)c1ccc(-c2ccccc2)cc1`, the Ratio IC50 in the data set listed under Homo sapiens was determined as 2.7. Also, the viability at 1 h, 30 µM in data set [1] came to 114%.

For `O=C(Nc1nnc(-c2ccc(F)cc2)o1)c1ccc(Br)cc1`, the viability at 1 h, 30 µM in data set [1] was 103%. In addition, the inhibition at Adenylate cyclase type 8 came out at 33%.
